One test deals with MCF-10A. As to the kind of experiment: Cytotoxicity against human MCF10A cells after 72 hrs by MTT assay. The test is classed as functional, cell-based. Summed up: (§1)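 MTT viability assay on human cell lines, with values given as IC50. Lines used: gemcitabine-resistant pancreatic cancer G3K, breast adenocarcinoma MCF-7, its adriamycin-resistant subline MCF-7/Adr, triple-negative breast cancer MDA-MB-231, nontumorigenic breast epithelial MCF10A, non-small-cell lung cancer A549, and promyelocytic leukemia HL-60.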

In a further test the test system is MDA-MB-231. Briefly: Cytotoxicity against human MDA-MB-231 cells after 72 hrs by MTT assay. The test is classed as functional, cell-based. The settings on record: MDA-MB-231, 72 h.
A further test deals with MCF7. Briefly: Cytotoxicity against human MCF7 cells after 72 hrs by MTT assay. Format: functional, cell-based. To be noted: MCF7, 72 h. Summed up: as §1
A further test has as its system NCI/ADR-RES. Briefly: Cytotoxicity against human MCF7/ADR cells after 72 hrs by MTT assay. The test is classed as functional, cell-based. Summed up:
as §1

A short description of test [1]: Cytotoxicity against human G3K cells after 72 hrs by MTT assay. The test is classed as functional, cell-based. Summed up:
as §1

A further test deals with Bacillus subtilis. As to the kind of experiment: Antimicrobial activity against Bacillus subtilis ATCC 6051 at 1 ug after 24 hrs by paper disc agar diffusion method. Format: functional, organism-based.
In a further test the test system is Klebsiella aerogenes. Briefly: Antimicrobial activity against Enterobacter aerogenes ATCC 13048 at 1 ug after 24 hrs by paper disc agar diffusion method. The test is classed as functional, organism-based.
For the next test, the system named is Pseudomonas aeruginosa. Briefly: Antimicrobial activity against Pseudomonas aeruginosa ATCC 10145 at 1 ug after 24 hrs by paper disc agar diffusion method. The test is classed as functional, organism-based.
The next test relates to A549. As to the kind of experiment: Cytotoxicity against human A549 cells after 72 hrs by MTT assay. The settings on record: A549, 72 h. The test is classed as functional, cell-based. Summed up:
as §1

The next test concerns HL-60. As to the kind of experiment: Cytotoxicity against human HL60 cells after 72 hrs by MTT assay. The test is classed as functional, cell-based. To be noted: HL-60, 72 h. Summed up:
as §1

In a further test the test system is Escherichia coli. Briefly: Antimicrobial activity against Escherichia coli ATCC 11775 at 1 ug after 24 hrs by paper disc agar diffusion method. Format: functional, organism-based. The settings on record: DSM 30083 = JCM 1649 = ATCC 11775.
The subject of the next test is Candida albicans. Briefly: Antimicrobial activity against Candida albicans ATCC 10231 at 1 ug after 24 hrs by paper disc agar diffusion method. The test is classed as functional, organism-based.

Where a name gives a salt, the structure may show the parent alone. Activity calls are given as the source filed them. The rule behind the calls is not given here.

`CC(C)=C/C=C\[C@H](C)[C@H]1CC[C@]2(C)C[C@@H]3C(C)=CC(=O)[C@@H]3/C(C=O)=C\C[C@@H]12`: the concentration for half-maximal inhibition (IC50) was above 40 µM in the test with MCF-10A; 14.1 µM in the test on MDA-MB-231; 22.9 µM in the test on MCF7; 34.6 µM with NCI/ADR-RES; 9.5 µM in test [1].

On to `CO[C@H]1O[C@@]2(OC)C[C@@](C)(O)[C@H]3C[C@@]4(C)CC[C@H]([C@@H](C)/C=C\C=C(C)C)[C@@H]4C/C=C/1[C@H]32` [OPHIOBOLIN O], for which the outcome in the test with Bacillus subtilis, in the test with Klebsiella aerogenes, with Pseudomonas aeruginosa, in the test with Escherichia coli and in the test on Candida albicans was inactive. The figures for the IC50 in the test with A549 and in the test with HL-60 were 2.4 µM and 1.7 µM, respectively.

As for `CC(C)=C/C=C\[C@H](C)[C@H]1CC[C@]2(C)C[C@H]3[C@@H]4/C(=C\C[C@@H]12)CO[C@@H]4C[C@@]3(C)O`, the IC50 with MDA-MB-231 is above 40 µM; in the test with MCF7 it was above 40 µM; in the test with NCI/ADR-RES, above 40 µM; in test [1], above 20 µM.

For `CO[C@H]1C[C@H]2[C@@H]([C@@H](C)/C=C\C=C(C)C)CC[C@]2(C)C[C@H]2[C@H]3C1=CO[C@H]3C[C@@]2(C)O`, the 50% inhibitory concentration (IC50) in the test with MDA-MB-231 is above 40 µM; with MCF7, above 40 µM; in the test with NCI/ADR-RES, above 40 µM; in [1], above 20 µM.

Regarding `CO[C@H]1O[C@]2(OC)C[C@@](C)(O)[C@H]3C[C@@]4(C)CC[C@H]([C@@H](C)/C=C\C=C(C)C)[C@@H]4C/C=C/1[C@@H]32`, the outcome in the test on Bacillus subtilis, in the test with Klebsiella aerogenes, in the test on Pseudomonas aeruginosa, with Escherichia coli and with Candida albicans was inactive. Further, the half-inhibitory concentration (IC50) with MCF-10A is above 40 µM; in the test on MDA-MB-231, 21.4 µM; with MCF7, 9.4 µM; with NCI/ADR-RES, 7.9 µM; in [1], above 20 µM.

With `CC(C)=C/C=C\[C@H](C)[C@H]1CC[C@]2(C)C[C@H]3[C@H](C(=O)C[C@@]3(C)O)/C(C)=C\C[C@@H]12`, the results for the IC50 in the test on A549 and in the test with HL-60 were 15.1 µM and 7 µM, respectively.

Turning to `COc1cccc2c1C(=O)c1c(O)c3c(c(O)c1C2=O)C[C@@](O)(C(=O)CO)C[C@@H]3O[C@H]1C[C@H](N)[C@H](O)[C@H](C)O1` [DOXORUBICIN HYDROCHLORIDE], the IC50 in the test with MCF-10A was found to be 0.2 µM; in the test with MCF7, 0.1 µM; with NCI/ADR-RES, 2.9 µM; in test [1], 45 µM.

`CC(C)=C/C=C\[C@H](C)[C@H]1CC[C@]2(C)CC3=C(C(=O)C[C@H]3C)/C(C=O)=C\C[C@@H]12`: the IC50 was 39.8 µM in the test on MDA-MB-231, above 40 µM in the test on MCF7, above 40 µM in the test with NCI/ADR-RES and above 20 µM in test [1].

`CC(C)=C/C=C\[C@H](C)[C@H]1CC[C@]2(C)C[C@H]3[C@@H]4/C(=C\C[C@@H]12)C(=O)O[C@]4(O)C[C@@]3(C)O`: the result in the test with Bacillus subtilis, with Klebsiella aerogenes, in the test with Pseudomonas aeruginosa, in the test with Escherichia coli and with Candida albicans was inactive. Also, the IC50 in the test on MDA-MB-231 is above 40 µM; in the test on MCF7, above 40 µM; with NCI/ADR-RES it was above 40 µM; in [1], above 20 µM.

With `CC(C)=C/C=C\[C@H](C)[C@H]1CC[C@]2(C)C[C@H]3[C@H](C(=O)C[C@@]3(C)O)/C(C=O)=C\C[C@@H]12`, the IC50 was 8.4 µM in the test on MCF-10A; 5.9 µM in the test with MDA-MB-231; 5.1 µM in the test on MCF7; 4.1 µM with NCI/ADR-RES; above 20 µM in test [1].

Turning to `CC(C)=C/C=C\[C@H](C)[C@H]1CC[C@]2(C)C[C@H]3[C@@H](C(=O)C[C@@]3(C)O)/C(C=O)=C\C[C@@H]12`, the outcome with Bacillus subtilis, with Klebsiella aerogenes, with Pseudomonas aeruginosa, in the test on Escherichia coli and with Candida albicans was inactive. Further, the IC50 is above 40 µM in the test with MCF-10A; 4.1 µM in the test with MDA-MB-231; 12.8 µM in the test on MCF7; 26.1 µM with NCI/ADR-RES; 6.8 µM in [1].

Consider `CC(C)=C/C=C\[C@H](C)[C@H]1CC[C@]2(C)C[C@@H]3C(C)=CC(=O)[C@H]3/C(C=O)=C\C[C@@H]12`, for which the result with Bacillus subtilis, in the test with Klebsiella aerogenes, in the test on Pseudomonas aeruginosa, with Escherichia coli and with Candida albicans was inactive. Also, the IC50 was above 40 µM in the test with MCF-10A; 11.6 µM with MDA-MB-231; 15.4 µM in the test with MCF7; 35.4 µM with NCI/ADR-RES; 16.8 µM in test [1].

Regarding `CC(C)=C/C=C\[C@H](C)[C@H]1CC[C@]2(C)C[C@@H]3C(C)=CC(=O)[C@H]3/C(CO)=C\C[C@@H]12`, the result in the test on Bacillus subtilis, in the test with Klebsiella aerogenes, in the test with Pseudomonas aeruginosa, in the test on Escherichia coli and with Candida albicans was inactive. The half-inhibitory concentration (IC50) is above 50 µM in the test with A549; above 20 µM with MDA-MB-231; above 40 µM with MCF7; above 40 µM in the test with NCI/ADR-RES; 1.9 µM in test [1]; above 50 µM in the test with HL-60.

Regarding `CC(C)=C/C=C\[C@H](C)[C@H]1CC[C@]2(C)C[C@H]3[C@H]4/C(=C\C[C@@H]12)C(=O)O[C@H]4C[C@@]3(C)O`, the outcome with Bacillus subtilis, in the test with Klebsiella aerogenes, in the test on Pseudomonas aeruginosa, in the test with Escherichia coli and with Candida albicans was inactive. For the same compound, the IC50 with A549 is above 50 µM; in the test on MDA-MB-231, above 40 µM; with MCF7 it was above 40 µM; with NCI/ADR-RES, above 40 µM; in test [1] it was above 20 µM; in the test on HL-60, above 50 µM.

Consider `CC1=CC(=O)[C@H]2/C(C=O)=C\C[C@H]3[C@@H]([C@@H](C)/C=C\[C@@H](O)C(C)(C)O)CC[C@]3(C)C[C@H]12`, for which the figures for the IC50 with A549 and in the test with HL-60 were 33.8 µM and 7.2 µM, respectively.

Take `CO[C@@H]1O[C@@]2(OC)C[C@@](C)(O)[C@H]3C[C@@]4(C)CC[C@H]([C@@H](C)/C=C\C=C(C)C)[C@@H]4C/C=C/1[C@H]32`: the outcome in the test on Bacillus subtilis, in the test with Klebsiella aerogenes, in the test on Pseudomonas aeruginosa, in the test with Escherichia coli and in the test with Candida albicans was inactive. Moreover, the IC50 turned out to be 0.6 µM in the test with A549 and 0.8 µM in the test on HL-60.

Turning to `CO[C@@H]1O[C@]2(OC)C[C@@](C)(O)[C@H]3C[C@@]4(C)CC[C@H]([C@@H](C)/C=C\C=C(C)C)[C@@H]4C/C=C/1[C@@H]32`, the outcome in the test with Bacillus subtilis, in the test with Klebsiella aerogenes, in the test with Pseudomonas aeruginosa, in the test with Escherichia coli and with Candida albicans was inactive. The IC50 in the test on MCF-10A was above 40 µM; with MDA-MB-231, 18.5 µM; in the test with MCF7, 13.2 µM; with NCI/ADR-RES it was 5.4 µM; in [1], 19.1 µM.

Regarding `CC(C)=C/C=C\[C@H](C)[C@H]1CC[C@]2(C)CC3=C(C(=O)C[C@H]3C)/C(CO)=C\C[C@@H]12`, the IC50 in the test on MDA-MB-231 is above 40 µM; in the test with MCF7 it was above 40 µM; with NCI/ADR-RES, above 40 µM; in test [1], above 20 µM.
